Measured values taken from ChEMBL document CHEMBL1145399, “Design, synthesis, and pharmacology of novel 7-substituted 3,4-dihydro-2H-1,2,4-benzothiadiazine 1,1-dioxides as positive allosteric modulators of AMPA receptors” (J Med Chem, 2007).

Tests used:
Oocyte [1] = experiment: Activity at Wistar rat cortex AMPA receptor expressed in Xenopus laevis oocytes assessed as 5-fold increase of (S)-AMPA-induced current; format: cell-based
Summary of the method: (§1)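 Two-electrode voltage clamp on Xenopus oocytes injected with rat cortex poly(A+) mRNA. Current is evoked by (S)-AMPA at 10 µM with drug co-applied. Compounds alone were checked on the holding current. Mean ± SEM, n ≥ 2–3.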

Oocyte [2] = experiment: Activity at Wistar rat cortex AMPA receptor expressed in Xenopus laevis oocytes assessed as 2-fold increase of (S)-AMPA-induced current; format: cell-based; summary of the method: as §1
Oocyte [3] = experiment: Activity at Wistar rat cortex AMPA receptor expressed in Xenopus laevis oocytes assessed as maximum increase of (S)-AMPA-induced current; format: cell-based; summary of the method: as §1
Hippocampus = experiment: Increase in (S)-AMPA-stimulated [3H]noradrenaline release in Wistar rat hippocampus at 30 uM relative to control; format: functional
Summary of the method: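 Rat hippocampal slices preloaded with [³H]-noradrenaline. Release is stimulated by (S)-AMPA, with drug at 30 µM. Drug alone was compared with basal DMSO control release. Result is the % increase in AMPA-evoked release.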

[4] = Activity at Wistar rat cortex AMPA receptor expressed in Xenopus laevis oocytes assessed as effect on (S)-AMPA-induced current; format: cell-based; details: Oocyte; summary of the method: as §1

Compound	Activity (Oocyte [1])	Activity (Oocyte [2])	Activity (Oocyte [3])	Activity (Hippocampus)	EC50 [4]
CC1Nc2ccc(Cl)cc2S(=O)(=O)N1 (centres undefined)	509 µM	134 µM	> 700%	–	–
CN1C=NS(=O)(=O)c2cc(Cl)ccc21	> 1000 µM	> 1000 µM	–	–	–
CN1CNS(=O)(=O)c2cc([N+](=O)[O-])ccc21	26 µM	11 µM	> 1400%	–	–
NS(=O)(=O)c1cc2c(cc1Cl)NC(C1CC3C=CC1C3)NS2(=O)=O (centres undefined) [CYCLOTHIAZIDE]	9.8 µM	1.6 µM	844%	73%	7.1 µM
O=S1(=O)N[C@H]2CCCN2c2ccccc21	78.2 µM	24.6 µM	1260%	0%	130 µM
CCN1CNS(=O)(=O)c2cc(C(=O)OC)ccc21	> 100 µM	> 100 µM	–	–	–
CN1C=NS(=O)(=O)c2ccccc21	> 1000 µM	450 µM	–	–	–
CCN1CNS(=O)(=O)c2cc(Br)ccc21	78 µM	29 µM	> 1100%	–	–
CN1CNS(=O)(=O)c2cc(Cl)ccc21	18 µM	6 µM	1740%	–	–
CCN1C=NS(=O)(=O)c2cc(C)ccc21	> 1000 µM	300 µM	> 300%	–	–
CN1CN(C)S(=O)(=O)c2ccccc21	127 µM	37 µM	> 1700%	–	–
CCN1CNS(=O)(=O)c2cc(N)ccc21	> 300 µM	> 300 µM	–	–	–
Cc1ccc2c(c1)S(=O)(=O)NCN2C	47 µM	21 µM	> 3000%	–	–
CCN1CNS(=O)(=O)c2cc(C(=O)Oc3ccccc3)ccc21	180 µM	32 µM	> 600%	–	–
CN1CNS(=O)(=O)c2cc(N)ccc21	> 300 µM	> 300 µM	–	–	–
CCN1CN(C)S(=O)(=O)c2cc(Cl)ccc21	64 µM	21 µM	> 1100%	–	–
CCN1CNS(=O)(=O)c2cc(OC)ccc21	190 µM	68 µM	> 600%	–	–
CN1CN(C)S(=O)(=O)c2cc(Cl)ccc21	17 µM	7 µM	> 1900%	–	–
CCN1CNS(=O)(=O)c2ccccc21	38 µM	14 µM	> 1800%	–	–
CCN1CNS(=O)(=O)c2cc([N+](=O)[O-])ccc21	45 µM	16 µM	> 1000%	–	–
CCN1C=NS(=O)(=O)c2cc(Cl)ccc21	> 1000 µM	400 µM	> 400%	–	–
CCN1CNS(=O)(=O)c2cc(C(=O)O)ccc21	> 100 µM	> 100 µM	–	–	–
CCN1CNS(=O)(=O)c2cc(NC(C)=O)ccc21	> 300 µM	> 300 µM	–	–	–
CCN1CNS(=O)(=O)c2cc(C)ccc21	95 µM	25 µM	> 1300%	–	–
CCN1CNS(=O)(=O)c2cc(C(F)(F)F)ccc21	> 300 µM	> 300 µM	–	–	–
CN1CNS(=O)(=O)c2ccccc21	46 µM	22 µM	> 1900%	–	–
Cc1ccc2c(c1)S(=O)(=O)N=CN2C	650 µM	320 µM	> 600%	–	–
CCN1CNS(=O)(=O)c2cc(I)ccc21	–	95 µM	> 400%	–	–
